The labels stand for the following.
B1: tRNA (parent)
chain: CUCUCGGUAGCCAAGUUGGUUUAAGGCGCAAGACUUUAAUUUAUCACUACGAAAUCUUGAGAUCGGGCGUUCGACUCGCCCCCGGGAGAUUUUUUCCUCGAGCAA

This sample holds only a part of the variants without activity.

In the series the parent is B1. As to the kind of experiment: nonsense suppression (GFP-seq) (ratio to wild type); higher = more function; SUP4oc tRNA, yeast GFP reporter sort-seq. An outline of the steps:
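Nonsense suppression (GFPSEQ) is the median GFP/RFP ratio of each sorting bin, weighted by the variant's estimated share of cells in that bin and expressed relative to the unmutated parent tRNA. Yeast strains carried genome-integrated variants of an ochre-suppressor tRNA from a library with ~3% random mutations, plus a galactose-driven GFP ochre reporter and RFP, and were grown in raffinose/galactose medium containing 80 mg/L adenine. Cells were sorted into GFP/RFP bins, each bin was Illumina-sequenced (phred ≥30), and variants were kept only with ≥100 reads and ≥30 cells.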
Consider UUCUCGGUAGCCAAGUUGUUUUAAGGCCCAAGACUUUAAUUUAUCACUACGAAAUCCUGAGAUCGGGCGUUCGACUCGCCCCCAGGAGAUUUUUUCCUCGAGCAA [C1U G19U G28C U57C G84A], for which the nonsense suppression was at most 0.026.

With UUCUCGAUAGCCAAGUUGGUUUAAGGCGCAAGACUUUAAUUUAUCACUACGAAAUCUUGAGAUCGGGCGUUCGACUCGCCCCCGGGAGAUUUUUUCCUCGAGCAA [C1U G7A], the nonsense suppression is at most 0.026.

As for GUCUCGGUAGCCAAGUUGGUUUAAGGCGCAAGACUUUAAUUUAUCACUACGAAACCUUGAGAUCGGGCGUUCGACUCGCCCCCGGGAGAUUUUUUCCUCGAGCAA [C1G U55C], the nonsense suppression worked out at 0.0398.

For the variant UUCUCGGUAGCCAAGUUGGUUUAAGACGCAAGACUUUAAUUUAUCACUACGAAAUCCUGAGAUCGGGCGUUCGACUCGCCCCCGGGAGAUUUUUUCCUCGAGCAA [C1U G26A U57C], the nonsense suppression was at most 0.026.

As to UUCUCGGUAGCCAAGUUAGUUUAAGGCGCAAGACUUUAAUUUAUCACUACGAAAUCUUGAGAUCGGGCGUUCGACUCGCCCCCGGGAGAUUUUUUCCUCGAGCAA [C1U G18A], the nonsense suppression was at most 0.026.

As for UUCUCAGUAGCCAAGUUGGUUUAAGGCGCAAGACUUUAAUUUAUCACUACGAAAUCUUGAGAUGGGGCGUUCGACUCGCCCCCGGGAGAUUUUUUCCUCGAGCAA [C1U G6A C64G], the nonsense suppression is at most 0.026.

In the case of GUCUCGAUAGCCAAGUUGGUUUAAGGCGCAAGACUUUAAUUUAUCACUACGAAAUCUUGAGAUCGCGCGUUCGCCUCGCCCCCGGGAGAUUUUUUCCUCGAGCAA [C1G G7A G66C A74C], the nonsense suppression is at most 0.026.

Take GUCUCGGUAGCCAAGUUGGUUUAAAGCGCAAGACCUUAAUUUAUCACUACGAAAUCUUGAGAUCGGGCGUUCGACUCGCCCCCGGGAGAUUUUUUCCUCGAGCAA [C1G G25A U35C]: the nonsense suppression was at most 0.026.

On to UUCUCGGUAGCCAACUUGGUUUAAGCCGCAAGACUUUAAUUUAUCACUACGAAAUCUUGAGAUCGGGCGUUCGACUCGCCCCCGGGAGAUUUUUUCCUCGAGCAA [C1U G15C G26C], for which the nonsense suppression was at most 0.026.

As for GUCUCGGUAGCCAAGUUGGUUUAAGGCGCAAGACUUUAAUUUAUCACUACGAAAUCUUGAAAUCGGGCGUUCGACCCGCCCCCGGGAGAUUUUUUCCUCGAGCAA [C1G G61A U76C], the nonsense suppression was found to be 0.0371.

Consider UUCUCGGUAGCCCAGUUGGUUUAAGGCGCCAGACUUUAAUUUAUCACUACGAAAUCUUGAGAUCGGGCGUUCGACUUGCCCCCGGGAGCUUUUUUCCUCGAGCAA [C1U A13C A30C C77U A89C], for which the nonsense suppression is at most 0.026.

On to UUCUCGGUAGCCAAGUUGGUUUAAGUCGCAAGAGUUUAAUUUAUCACUACGAAAUCUUGAGAUCGGGCGUUCGACUCGCCCCCGGGAGAUUUUUUCCUCGAGCAA [C1U G26U C34G], for which the nonsense suppression is at most 0.026.

As for UUUUCGGUAGCCAAGUUGGUUUAAGGCGCAAGACUUUAAUUUAUCACUACGAAAUCUUGAGAUGGGGCUUUCGACUCGCCCCCGGGAGAUUUUUUCCUCGAGCAA [C1U C3U C64G G69U], the nonsense suppression is at most 0.026.

On to GUCUCGGUAGCCAAGUUGGUUUAAGGCGCAAGACUUUAAUUUAUCACUACGAAAUCUUGAAAUCGGGCGUUCGACUCUCCCCCGGGCGAUUUUUUCCUCGAGCAA [C1G G61A G78U A87C], for which the nonsense suppression was at most 0.026.

With GUCUCGGUAGCCAAGUUGGUUUAAGGCGCAAGACUUUAAUUUAUCACUACGAAAUCUCGAGUUCGGGCGUUCGACUCUCCCCCGGGAGAUUUUUUCCUCGAGCAA [C1G U58C A62U G78U], the nonsense suppression was at most 0.026.

Consider GUCUCGGUACCCAAGUUGGUUUAAGGCGUAAGAGUUUAAUUUAUCACUACGAAAUCUUGAGAUCGGGCGUUCGACUCGCCCCCGGGAGGUUUUUUCCUCGAGCAA [C1G G10C C29U C34G A89G], for which the nonsense suppression is at most 0.026.

With UUCUCGGUUGCCAAGUUGGUUUACGGCGCUAGGCUUUAAUUUAUCACUACGAAAUCUUGAGAUCGGGCGUUCGACUCGCCCCCGGGAGAUUUUUUCCUCGAGCAA [C1U A9U A24C A30U A33G], the nonsense suppression is at most 0.026.

UUCUCGGUAGCGAAGUUGGUUUAAGGCGCAAGACUUUAAUUUAUCACUACGAAAUCUUGAGAUCGGGCGUUCGACUCGCCCCCGGGAGAUUUUUUCCUCGAGCAA [C1U C12G]: the nonsense suppression is 0.327.

As to UUCUCGGUAGCAAAGUUGGUUUAAGGCGCAAGACUUUAAUUUAUCACUACGAAAUCUUGAGAUCGGGCGUUCGACUCGCCCCCGGGAGAUUUUUUCCUCGAGCAA [C1U C12A], the nonsense suppression was at most 0.026.

For UUCUCGGUAGCUAAGUUGGUUUAAGGCGCAAGACUUUAAUUUAUCACUACGAAAUCUUGAGAUCGGGCGUUCGACUCGCCCCCGGGAGAUUUUUUCCUCGAGCAA [C1U C12U], the nonsense suppression is at most 0.026.

In the case of UUCUCGGUAGCCAAGUUGGUUUAAGGCGCAAUACUUUAAUUUAUCACUACGAAAACUUGAGCUCGGCCGUUCGACUCGCCCCCGGGAGAUUUUUUCCUCGAGCAA [C1U G32U U55A A62C G67C], the nonsense suppression was at most 0.026.

For UUCUCGGUUGCCCAGUUGGUUUAAGGCGCAAGACUUUAAUUUAUCACUACGAAAUCUUGAGAUUGGGCGUUCGACUCGCCCCCGGGAGAUUUUUUCCUCGAGCAA [C1U A9U A13C C64U], the nonsense suppression was at most 0.026.

In the case of UUAUCGGUAGCCAAGUUGGUUUAAGGCGAAAGACUUUAAUUUAUCACUACGAAAUCUUGAGAUCGGGCGUUCGACUCGCCCCCGGGAGAUUUUUUCCUCGAGCAA [C1U C3A C29A], the nonsense suppression was at most 0.026.

As for UUCUCGGUAGCCAAGUUGGUUUAAGGCGCAAGACUUUAAUUUAUCACUACGAAAUAUUGAGAUCGGGCGUUCGACCCGCCCCCGGGAGAUUUUUUCCUCGAGCAA [C1U C56A U76C], the nonsense suppression was at most 0.026.

As to UUCUCGGUGGCCAAGUUGGUUUAAGGCGCAAGACUUUAAUUUAUCACUACGAAAUCUUGAGAUCGGGCGUUCGACUCGCCCCCGGGAGAUUUUUUCCUCGAGCAA [C1U A9G], the nonsense suppression is 0.0262.

For the variant UUCUCGGUAGCCAAGUUGGUUUAAGGCGCAAGAUUUUAAUUUAUCACUACGAAAUCUUGAGAUCGGGCGUUCGACUCGCCCCCGCGAGAUUUUUUCCUCGAGCAA [C1U C34U G85C], the nonsense suppression is at most 0.026.

Regarding UUCUCGGUAGCCAAGUUGGUUUAAGGCGCAAGACUUUAAUUUAUCACUACGAAAUCUUGAGGUCGGGCGUUCGACUCGCACCCGGGAGAUUUUUUCCUCGAGCAA [C1U A62G C80A], the nonsense suppression was at most 0.026.

Values taken from the RNAGym collection of RNA variant scans (doi:10.1101/gad.245936.114).
